One test addresses Ac28-SMT (Acanthamoeba castellanii, UniProt L8GNG7). The conditions noted are these: sterol 5 μM to 150 μM, 150 μM SAM, 80 μg SMT; cited from earlier work.
The target of test [1] is T1, AcCYP51 (Acanthamoeba castellanii, UniProt L8GJB3). Put plainly: CYP51 reconstitution assay, AfCPR1 redox partner, products by GC-MS. In kind it is biochemical. The conditions noted are these: for AcCYP51 AfCPR kcat: CYP51 reconstitution assay, 50 μM sterol, AfCPR redox partner; for Yield of 14-desmethyl product from substrate by AcCYP51 (GCMS): AfCPR1 redox partner.
The next test concerns the target Ac24-SMT (Acanthamoeba castellanii, UniProt L8GKC5). The following applies: sterol 5 μM to 150 μM, 150 μM SAM, 80 μg SMT; cited from earlier work.
Test [2] has as its target T1, AcCYP51. Put plainly: AcCYP51 sterol ligand binding, spectral titration. The conditions noted are these: for AcCYP51 Kd: progressive titration of 4 M AcCYP51 with sterol in 40% (W/V) HPCP.
The test system of test [3] is Saccharomyces cerevisiae strain GL7. Put plainly: GL7 sterol auxotroph growth on sterol supplements. In kind it is cell-based. The following applies: sterol supplement, 72 h. Summed up:
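S. cerevisiae GL7 (lanosterol synthase-defective, ergosterol auxotroph) grown in yeast-peptone-dextrose medium with Tween 80 (15 ml/l) and a sterol supplement at 5 mg/l, or no sterol, for 72 h. Cell density was followed to stationary phase. Sterols were recovered from cells and analysed.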

The test system of a further test is Acanthamoeba castellanii. In kind it is cell-based.
In test [4] the test system is Acanthamoeba castellanii trophozoites. Put plainly: Time-dependent killing and regrowth in fresh medium. Format: cell-based. The conditions noted are these: inhibitor at approximate MAC, then fresh medium for a week.
Test [5] shares this test system. Put plainly: Trophozoite toxicity assay. The following applies: for IC50: Acanthamoeba castellanii, 48 h, read-out: IC50 against trophozoite growth. Format: cell-based.
Test [6] deals with Acanthamoeba castellanii resting cysts. Put plainly: Cysticidal / excystment assay. Format: cell-based. The following applies: cysts from the SDS-treated process.
Test [7] concerns Acanthamoeba castellanii trophozoites. Put plainly: Trophozoite growth with cholesterol supplement. In kind it is cell-based. The following applies: 10μM in DMSO or as FBS. Summed up: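 Axenic static cultures of strain ATCC 30010 were grown in 5 ml ATCC medium 712 in T-flasks at 25 °C with occasional hand shaking, seeded with about 1×10^4 trophozoites. The medium was supplemented with FBS, per ATCC medium, or with 10 µM cholesterol in DMSO. Cells were counted along the growth curve, with viability by trypan blue exclusion.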

Where “and” joins values, the source holds several entries; their conditions need not be identical. Equal entries are not always repeated.

In the case of `C=C(CC[C@@H](C)[C@H]1CC[C@H]2C3=CC[C@H]4[C@H](C)[C@@H](O)CC[C@]4(C)[C@H]3CC[C@]12C)C(C)C` [compound 14, 4α-Methylergosta-7, 24(28)-dienol], the 28-SMT kcat at Ac28-SMT is 0.0133 ± 0.00067 s⁻¹. Besides, the “AcCYP51 AfCPR kcat” value at AcCYP51 [1] amounted to 0 s⁻¹. For the same compound, the 24-SMT kcat at Ac24-SMT is 0 s⁻¹.
As usually defined, the Kd is the concentration at which binding is half-saturated. On to `C=C(CC[C@@H](C)[C@H]1CC[C@@]2(C)C3=C(CC[C@]12C)[C@@]1(C)CC[C@H](O)[C@@H](C)[C@@H]1CC3)C(C)C` [compound 10], for which the 28-SMT kcat on Ac28-SMT is 0 s⁻¹. For the same compound, on AcCYP51 [1] (listed as obtusifoliol), the “Yield of 14-desmethyl product from substrate by AcCYP51 (GCMS)” value (“Yield of 14-desmethyl product” for short) is < 95% and 95%; the “AcCYP51 AfCPR kcat” value is 0.127 s⁻¹. At AcCYP51 [1], the “AcCYP51 AfCPR kcat” value amounted to 0.127 ± 0.00083 s⁻¹. The affinity at AcCYP51 [2], expressed as Kd, was 41 ± 3 µM. In addition, the 24-SMT kcat on Ac24-SMT was 0 s⁻¹.
In the case of `CC[C@@H](C=C[C@@H](C)[C@H]1CC[C@H]2C3=CC=C4C[C@@H](O)CC[C@]4(C)[C@H]3CC[C@]12C)C(C)C` [compound 11, Poriferasta-5,7,22-trienol], the “GL7 cell density at stationary phase / growth arrest” value in test [3] is given as 1 × 10^8 cells/ml.
Broadly, the IC50 is the concentration needed to halve the response being measured. Take `C[C@@H](c1ncncc1F)[C@](O)(Cn1cncn1)c1ccc(F)cc1F` [voriconazole, reference compound]: the “Number of cells at 48 h” value in the test with Acanthamoeba castellanii (reduced by a factor of 10, most dead by trypan blue staining) is reported as 2–3 × 10^4 cells/ml. The “Growth after 48 h treated pellets were transferred to fresh medium” value in test [4] is on record as “a few thousand trophozoites were evident”. Further, the 50% inhibitory concentration (IC50) in [5] worked out at 0.14 µM.
Consider `O=c1[nH]c(=O)n([C@H]2C[C@H](O)[C@@H](CO)O2)cc1F` [FUdR, 5-fluor-2-deoxyuridine], for which, in test [6], the “Excystment of resting cysts into trophozoites under treatment” value is given as “easily excysted into trophozoites by 3 days”. The “Encysted cells alive by trypan blue staining” value in the test with Acanthamoeba castellanii (cultures with inhibitor at stationary phase of control) is over 95%.
With `C=C(CCC(C)C1CCC2(C)C3=C(CCC12C)C1(C)CCC(O)C(C)(C)C1CC3)C(C)C` (stereo not drawn) [compound 32, Lanosta-8,24(28)-dienol], the “AcCYP51 AfCPR kcat” value at AcCYP51 [1] was found to be 0.0533 ± 0.00067 s⁻¹. On AcCYP51 [2], this compound returned a Kd of 51 ± 10 µM.
For the compound `CC(C)=CCC[C@@H](C)[C@H]1CC[C@@]2(C)C3=C(CC[C@]12C)[C@@]1(C)CC[C@H](O)C[C@@H]1CC3` [compound 35, 14α-Methylcholest-8,24(25)-dienol], the 28-SMT kcat at Ac28-SMT is 0.0065 ± 0.00033 s⁻¹. The “AcCYP51 AfCPR kcat” value at AcCYP51 [1] amounted to 0.0267 ± 0.0013 s⁻¹. Also, the 24-SMT kcat on Ac24-SMT was 0.025 ± 0.00083 s⁻¹.
As to `CC(C)=CCCC(C)C1CCC2(C)C3=CCC4C(C)(C)C(O)CCC4(C)C3CCC12C` (stereo not drawn) [compound 36, Lanosta-7,24(25)-dienol], the “AcCYP51 AfCPR kcat” value at AcCYP51 [1] was 0 s⁻¹.
In the case of `C=C(CC[C@@H](C)[C@H]1CC[C@@]2(C)[C@@H]3CC[C@H]4[C@H](C)[C@@H](O)CC[C@@]45C[C@@]35CC[C@]12C)C(C)C` [compound 24, 4α-Methylcycloart-24(28)-enol], on AcCYP51 [1], the “Yield of 14-desmethyl product” value is ~ 1% and the “AcCYP51 AfCPR kcat” value is 0.00067 ± 0.00017 s⁻¹. In addition, the “AcCYP51 Kd” value at AcCYP51 [2] is “No fit”.
As for `CC(C)CCC[C@@H](C)[C@H]1CC[C@H]2[C@@H]3CC=C4C[C@@H](O)CC[C@]4(C)[C@H]3CC[C@]12C` [cholesterol], the “Effect of supplement on trophozoite growth” value in test [7] was “only a minor stimulation effect”.
`CC(C)CCC[C@@H](C)[C@H]1CC[C@@]2(C)C3=C(CC[C@]12C)[C@@]1(C)CC[C@H](O)C(C)(C)[C@@H]1CC3` [compound 34, Lanost-8-enol]: the “AcCYP51 AfCPR kcat” value at AcCYP51 [1] worked out at 0.0333 ± 3.3e-05 s⁻¹.
Turning to `CC[C@@H](C=C[C@@H](C)[C@H]1CC[C@H]2[C@@H]3CC=C4C[C@@H](O)CC[C@]4(C)[C@H]3CC[C@]12C)C(C)C` [compound 6, Poriferasta-5,22 -dienol], in test [3], the “GL7 cell density at stationary phase / growth arrest” value is given as 1 × 10^8 cells/ml.
For the compound `CC(C)=CCC[C@@H](C)[C@H]1CC[C@@]2(C)[C@@H]3CC[C@H]4C(C)(C)[C@@H](O)CC[C@@]45C[C@@]35CC[C@]12C` [compound 21, Cycloart-24(25)-enol], the 28-SMT kcat at Ac28-SMT is 0.0075 ± 0.0005 s⁻¹. Also, on AcCYP51 [1], the “Yield of 14-desmethyl product” value is “no metabolism occurred” and the “AcCYP51 AfCPR kcat” value is 0 s⁻¹. In addition, the Kd on AcCYP51 [2] amounted to 18 ± 5 µM. Besides, the 24-SMT kcat on Ac24-SMT was 0.025 ± 0.0012 s⁻¹.
In the case of `C[C@H](CCCN(C)C)[C@H]1CC[C@@]2(C)[C@@H]3CC[C@H]4C(C)(C)[C@@H](O)CC[C@@]45C[C@@]35CC[C@]12C` [25-azacycloartanol], in [4], the “Growth after 48 h treated pellets were transferred to fresh medium” value was “no growth”. For the same compound, the IC50 in test [5] worked out at 0.025 µM. The “MAC (minimum amoebicidal concentration)” value in [5] (lowest concentration with no visible live trophozoites, 48 hr) was in the range of 1 to 3 µM.
For the compound `CC(C)[C@@H](C)/C=C/[C@@H](C)[C@H]1CC[C@H]2C3=CC=C4C[C@@H](O)CC[C@]4(C)[C@H]3CC[C@]12C` [compound 2, Ergosta-5,7,22-trienol], the “GL7 cell density at stationary phase / growth arrest” value in [3] was ~1 × 10^8 cells/ml.
Take `CC(C)=CCC[C@@H](C)[C@H]1CC[C@@]2(C)C3=C(CC[C@]12C)[C@@]1(C)CC[C@H](O)C(C)(C)[C@@H]1CC3` [compound 33, Lanosta-8,24(25)-dienol]: at Ac28-SMT, the 28-SMT kcat is 0.00383 ± 0.00017 s⁻¹. On AcCYP51 [1], the “AcCYP51 AfCPR kcat” value is 0.0283 ± 0.00017 s⁻¹. The same compound yielded a Kd on AcCYP51 [2] of 46 ± 3 µM. Also, at Ac24-SMT, the 24-SMT kcat was 0.025 ± 0.00017 s⁻¹.
In the case of `CC(C)[C@@H](C)/C=C/[C@@H](C)[C@H]1CC[C@H]2[C@@H]3CC=C4C[C@@H](O)CC[C@]4(C)[C@H]3CC[C@]12C` [compound 1, Ergosta-5,22-dienol], the “GL7 cell density at stationary phase / growth arrest” value in test [3] is recorded as 1 × 10^8 cells/ml.
As for `C=C(CC[C@@H](C)[C@H]1CC[C@@]2(C)[C@@H]3CC[C@H]4C(C)(C)[C@@H](O)CC[C@@]45C[C@@]35CC[C@]12C)C(C)C` [compound 27, Cycloart-24(28)-enol], the 28-SMT kcat at Ac28-SMT is 0.00383 ± 0.00083 s⁻¹. For the same compound, the “AcCYP51 AfCPR kcat” value at AcCYP51 [1] came to 0 s⁻¹. Also, the “AcCYP51 Kd” value on AcCYP51 [2] is recorded as “No fit”. The 24-SMT kcat on Ac24-SMT is 0 s⁻¹.
Take `CC(C)=CCC[C@@H](C)[C@H]1CC[C@@]2(C)C3=C(CC[C@]12C)[C@@]1(C)CC[C@H](O)[C@@H](C)[C@@H]1CC3` [compound 37, 4α, 14α-Dimethylcholesta-8,24(25)-dienol]: the 28-SMT kcat at Ac28-SMT was 0.0123 ± 0.00033 s⁻¹. In addition, on AcCYP51 [1], the “AcCYP51 AfCPR kcat” value was 0 s⁻¹. The 24-SMT kcat at Ac24-SMT is 0.025 ± 0.00067 s⁻¹.

These data come from publication PMC6180906 (Biochimica et biophysica acta. Molecular and cell biology …, 2018).
